Arr AP2 block = blocks beta-arrestin peptide binding to AP2 adaptin; inhibition, % at 10 µM; 0.31% of 340,000 active; AID 504490; FITC-arrestin peptide / GST-AP2 beads, flow cytometry; AP2 beta2 appendage carries R879A mutation;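 active = inhibition above a set limit, near 3 SD of compounds lacking own fluorescence, cut at about 54% in these data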
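Material – AP2 appendage R879A on GSH beads · Buffer or medium – PBS with 0.05% Tween 20 and 0.1% BSA · Probe or stimulus – fluorescein-tagged arrestin peptide at 50 nM final · Incubation – compound with beads 12 min RT, then probe 1 h RT · Detection – high-throughput flow cytometry of beads, ex 488, em 535 nm · Evaluation – percent response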
Granule exo inh = blocks lytic granule exocytosis. TALL-104 LAMP-1 surface exposure, flow cytometry; cells stimulated with thapsigargin and PMA. inhibition, % at 10 µM. 0.66% of 360,000 active. AID 651702;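 active = inhibition above about 55%, limit read from the data; inconclusive = no clear call, values can overlap the other calls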
ATG4B inh = inhibitors of human ATG4B cysteine protease | Q9Y4P1 | ATG4B cleavage of LC3-PLA2, NBD-HPC fluorescence, 1 h | inhibition, % at 8.33 µM | 0.51% of 340,000 active; in the data active = inhibition above about 40%
ABCB6 inh MLPCN = blocks the human ABCB6 transporter; K562-ABCB6 porphyrin accumulation, flow cytometry, 1 h; stronger effect = lower value; 0.19% of 360,000 active; fluorescence ratio to DMSO, % at 10 µM;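 active = fluorescence ratio to DMSO below 75%, the collection mean minus 3 SD; inconclusive = too few cells collected in the well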;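 note: signal is porphyrin accumulated inside mitochondria; lower ratio means ABCB6 inhibition with less porphyrin fluorescence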
Target sequence (Q9NP58 whole entry, looked up): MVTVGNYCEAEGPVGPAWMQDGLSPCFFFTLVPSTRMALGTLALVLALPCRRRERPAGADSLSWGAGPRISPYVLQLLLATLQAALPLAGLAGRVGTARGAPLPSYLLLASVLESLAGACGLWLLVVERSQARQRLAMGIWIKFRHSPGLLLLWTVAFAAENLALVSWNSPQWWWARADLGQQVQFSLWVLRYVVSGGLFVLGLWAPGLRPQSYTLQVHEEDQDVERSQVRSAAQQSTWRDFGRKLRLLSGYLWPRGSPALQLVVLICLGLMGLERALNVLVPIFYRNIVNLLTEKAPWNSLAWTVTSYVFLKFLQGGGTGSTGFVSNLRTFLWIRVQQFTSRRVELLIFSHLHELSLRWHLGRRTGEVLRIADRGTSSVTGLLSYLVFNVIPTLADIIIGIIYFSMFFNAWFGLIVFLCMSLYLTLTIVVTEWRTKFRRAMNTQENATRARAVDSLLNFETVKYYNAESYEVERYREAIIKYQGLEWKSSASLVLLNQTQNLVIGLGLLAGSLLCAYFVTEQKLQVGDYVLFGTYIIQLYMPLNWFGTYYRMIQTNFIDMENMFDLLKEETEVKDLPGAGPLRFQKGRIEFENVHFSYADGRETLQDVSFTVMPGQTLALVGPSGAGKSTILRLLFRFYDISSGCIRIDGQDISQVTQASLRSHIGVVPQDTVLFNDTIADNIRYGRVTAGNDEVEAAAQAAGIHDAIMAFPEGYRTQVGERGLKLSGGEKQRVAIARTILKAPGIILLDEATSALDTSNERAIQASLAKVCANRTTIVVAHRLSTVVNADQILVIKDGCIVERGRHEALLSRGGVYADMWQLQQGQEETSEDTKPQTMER
NRP1-CendR mod = NRP-1/CendR interaction modulation | O14786 | FAM-RPARPAR peptide binding to NRP-1, fluorescence polarization | inhibition, % at 25 µM | 0.85% of 360,000 active | AID 602438;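 active = inhibition or corrected inhibition above about 18%, plus a signal ratio from 0.5 to 1.5, limit read from the data, passing the limit was not always enough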
Myeloid diff MLP = promotes myeloid progenitor differentiation; ER-HoxA9 myeloid progenitors, lysozyme-GFP differentiation, flow cytometry; calls only at 10 µM; 1% of 360,000 active; AID 624256;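 active = normalized GFP-positive differentiation at or above the plate's own cutoff, the solvent-only control mean plus 3 SD; inconclusive = no clear call, values can overlap the other calls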;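 note: cells exposed to compound for four days before flow analysis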
Granule exo CP1 = lytic granule exocytosis inhibition | shares compounds with Granule exo inh | TALL-104 cells, LAMP-1 externalization, flow cytometry; stimulated with PMA plus thapsigargin | inhibition, % at 10 µM | 11% of 1,500 active; in the data active = inhibition above about 60%
Each line names hits and unclear results; the compound was inactive in the other large screens (follow-up assays come after a bar, where shown). A selection: hits, their analogues and other compounds. The true share with any hit is near 3.3%.

C=CCOc1ccc(C(=O)c2ccccc2)c(OCC(=O)NC2(C#N)CCCC2)c1	Granule exo inh 61 | Granule exo CP1 inactive
C(=C\c1ccco1)/c1ccc2ccccc2n1	Granule exo inh 59 | Granule exo CP1 inactive
Cc1c(C(=O)N2CCCCC2)oc2ccc(Br)cc12	none
Oc1c(CN2CCOCC2)ccc2ccccc12	Granule exo inh 86 | Granule exo CP1 inactive
COc1cccc(NC(=S)NCCN2CCOCC2)c1	none
COc1ccc(CNC(=O)COC(=O)[C@H](Cc2c[nH]c3ccccc23)NC(=O)c2cccs2)cc1	Granule exo inh 58 | Granule exo CP1 inactive
COc1cccc(CSc2nc3ccncc3[nH]2)c1	none
S=C(NCCN1CCOCC1)NC1CCCCC1	none
COC(=O)c1ccccc1NS(=O)(=O)c1ccc(Cl)nc1	Granule exo inh 86 | Granule exo CP1 inactive
Oc1cc(Br)ccc1C=Nc1ccc(N2CCCCC2)cc1	Granule exo inh 65 | Granule exo CP1 inactive
CCOc1ccccc1C1C(C#N)=C(N)Oc2n[nH]c(CC)c21 (centres undefined)	none
COc1ccc(NC(=O)c2ccccc2OCc2ccc(F)cc2)c(OC)c1	Granule exo inh 85 | Granule exo CP1 inactive
O=C(Nc1nc2c(s1)CN(Cc1ccccc1)CC2)C1CCC1	none
COc1ccc(-c2nc(N)nc(C)c2-c2ccc(Cl)cc2)c(O)c1	Granule exo inh 61 | Granule exo CP1 inactive
CCCCN(Cc1ccccc1)C1CCN(Cc2ccccc2)CC1	Granule exo inh 68.4 | Granule exo CP1 inactive
Cn1cccc1/C=C1\SC(=S)N(NC(=O)c2ccccc2O)C1=O	none
CCOC(=O)C1=C(C)N(c2ccccc2)C(=O)C1	Granule exo inh 100.1 | Granule exo CP1 inactive
CCn1c2ccc(C)cc2c2nnc(SCCN3CCCCC3)nc21	Granule exo inh 97 | Granule exo CP1 inactive
CCc1nc2c(OCc3ccc(Cl)cc3)cccn2c1N(C)C(=O)c1ccc2c(c1)OCO2	none (no result: Arr AP2 block, ATG4B inh)
Nc1c(C(=O)c2ccccc2)sc2nsc(SCCN3CCCC3)c12	Granule exo inh 64, Myeloid diff MLP active | Granule exo CP1 inactive
CCOC(=O)N1CCN(C(=O)CN(C)S(=O)(=O)c2ccc(OCC)cc2)CC1	Granule exo inh inconclusive
Cc1ccc(CNC(=O)COc2ccccc2-c2ccccc2)cc1	none
Cc1ccc2sc(N(CCCN(C)C)C(=O)CCS(=O)(=O)c3ccccc3)nc2c1C	Granule exo inh 83.9, Myeloid diff MLP inconclusive | Granule exo CP1 inactive
CC1(OC(=O)CCc2ccccc2)C(=O)C=C2C=C(c3ccc(C#N)cc3)N(C(CO)CO)C=C2C1=O (centres undefined)	Granule exo inh 71 | Granule exo CP1 inactive
O=C1C(=O)N(Cc2cccs2)c2ccccc21	Granule exo inh 62 (no result: Myeloid diff MLP) | Granule exo CP1 inactive
CC(NC(=O)CCC(=O)c1ccc(F)cc1)C1CC2CCC1C2 (centres undefined)	Granule exo inh 104, Myeloid diff MLP inconclusive | Granule exo CP1 inactive
COC(=O)c1c(NC(=O)c2ccco2)sc2c1CCN(C(C)C)C2	Granule exo inh inconclusive
CN(C)S(=O)(=O)c1cccc(NC(=O)c2ccccc2OCc2ccc(F)cc2)c1	Granule exo inh 102 | Granule exo CP1 inactive
CCc1nc2c(OCc3ccc(F)cc3)cccn2c1N(C)C(=O)c1ccc(C)cc1	none (no result: Arr AP2 block, ATG4B inh)
CCOc1ccc2c(c1)C(C)=CC(C)(C)N2S(=O)(=O)c1ccc(NC(C)=O)cc1	Granule exo inh 69 (no result: Myeloid diff MLP) | Granule exo CP1 inactive
COc1ccc2nc3ccccc3nc2c1N	Granule exo inh 82, NRP1-CendR mod 29 | Granule exo CP1 inactive
CN1CCN(c2ccccc2NC(=O)c2ccc(N3CCCC3)c([N+](=O)[O-])c2)CC1	none
CC(CC(=O)Nc1ncc([N+](=O)[O-])s1)c1ccccc1 (centres undefined)	Granule exo inh 59 | Granule exo CP1 inactive
COC(=O)c1cn(Cc2ccccc2C)nn1	none
O=C(Nc1cccc(NC(=O)c2ccc(Br)o2)n1)c1ccc(Br)o1	none
CCCS(=O)(=O)NC(=O)C1(C)CCN(C(=O)COc2ccc(Cl)cc2Cl)C1 (centres undefined)	Granule exo inh 61 (no result: Arr AP2 block, ATG4B inh) | Granule exo CP1 inactive
COC(=O)c1cccc(NC(=O)CSc2nnc(COc3ccc(C#N)cc3)n2-c2ccccc2)c1	none
CCCCN(CC)C(=O)CSc1nc2n[nH]c(C)c2c(=N)n1-c1cccc(C)c1	Granule exo inh 62 | Granule exo CP1 inactive
COc1ccc(Cc2nnc(NC(=O)Nc3ccc(C)cc3)s2)cc1OC	Granule exo inh 65 | Granule exo CP1 inactive
Cc1cc(OCCCC(=O)Nc2cccc(-n3cnnn3)c2)ccc1Cl	Granule exo inh 66.3 | Granule exo CP1 inactive
CCC(C(=O)NCCc1ccc(C)cc1)n1nc(C)c2c(C)n(-c3ccccc3)nc2c1=O (centres undefined)	Granule exo inh 86, Myeloid diff MLP inconclusive | Granule exo CP1 inactive
COCc1cc(=O)[nH]c2c1c(-c1ccccc1)nn2C	none
Cc1cc(Nc2cc(Cl)cc(Cl)c2)nc(N)n1	Granule exo inh 61.6 | Granule exo CP1 inactive
C#CCOCCOCCOCCNc1nc(N2CCOCC2)nc(N2CCN(C(=O)CCCCCCCCCCNC(=O)[C@@H](CCSC)n3cc(CCO)nn3)CC2)n1	none
CCOC(=O)c1nnn2c1nc(N(CC)CC)c1ccccc12	Granule exo inh 74 | Granule exo CP1 inactive
CCc1cc2c(CN(C)Cc3ccccc3F)cc(=O)oc2cc1O	Granule exo inh 59.0 | Granule exo CP1 inactive
COc1ccc(NC(=S)N2CCC(NC(=O)c3ccco3)CC2)cc1	none
CC(C)Cn1c(N)c(C(=O)COC(=O)c2ccc(Cl)cc2)c(=O)n(C)c1=O	none
CS(=O)(=O)N1CCN(c2ccccc2NC(=O)Cc2ccccc2)CC1	none
O=C(CCc1nnc(C2CCCCC2)o1)N1CCN(C2CCCCC2)CC1	none
CCC(C(=O)NCCCN(CC)Cc1ccccc1)n1nc(C)c2sc3ccccc3c2c1=O (centres undefined)	Granule exo inh 58 | Granule exo CP1 inactive
CCC(/C=C1\Sc2ccc(OC)cc2N1CC)=C\c1sc2ccc(OC)cc2[n+]1CCCS(=O)(=O)[O-]	none
Cc1ccc(-c2nnn(CC(=O)N3C(C)CCCC3C)n2)cc1 (centres undefined)	none
CCOc1cc(CNC(C)(C)CO)cc(Br)c1OCc1ccc(Cl)cc1Cl	Granule exo inh 66.5 | Granule exo CP1 inactive
O=C(Cn1cnc2cc([N+](=O)[O-])ccc2c1=O)NCCc1ccc(F)cc1	none

Compound activity as filed in PubChem BioAssay.
